Screening data deposited in PubChem by Broad Institute.
Hits are enriched below; roughly 2.3% of the tested compounds scored in any of these assays.
PAX8 reporter: inhibitors of PAX8-driven TPO luciferase reporter, primary screen, RMG-I cells, single concentration. actives 1.2% (n = 360,000). SteadyGlo, 24 h. AID 652154, 2013. inhibition, % at 12.6 µM;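 active means mean replicate inhibition at least 60% with every replicate also reaching 60%; inconclusive means only one of the two criteria is met; inactive means mean below 60% and not all replicates reaching 60%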;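 further: luciferase light reporting Pax8 driven TPO promoter activity; plate controls were median of neutral control wells for no effect and mitoxantrone controls for full effect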
FN deposit inh: inhibitors of fibronectin matrix deposition, primary screen, AH1F cells, Alexa488-fibronectin fluorescence, plate reader. AH1F fibroblasts, overnight. inhibition, % at 12.6 µM. actives 0.086% (n = 350,000);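 active means mean inhibition across replicates of 30% or more, regardless of how many single replicates reach that level; inconclusive means mean under 30% yet at least half of replicates reach 30%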;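 further: positive control wells lacked labelled fibronectin entirely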
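test system = AH1F fibroblasts assembling fluorescent fibronectin matrix | quantity = 10000 AH1F cells per well | buffer or medium = DMEM plus 2% serum, read in PBS | doses = single dose, pinned | incubation = 1 h cell attachment, overnight exposure to compound and label | detection = fluorescence at 485 nm excitation, 525 nm emission | read-out basis = inhibition from reduced deposited-fibronectin fluorescence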
EWS-Fli block: EWS/Fli-driven NR0B1 reporter inhibitors, primary screen, A673 cells, NR0B1 luciferase, luminescence, MLPCN library | viability-normalised | inhibition, % at 12.6 µM | actives 0.67% (n = 350,000) | AID 651661, 2012;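 active means mean inhibition of at least 50% after viability correction, with every replicate also passing that limit; inconclusive means mean reaches 50% but only one of two replicates passes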;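 further: firefly luciferase signal divided by Alamar Blue viability fluorescence both relative to DMSO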
F508del corr: F508del CFTR correction, initial screen, CFBE line, single point; CFBE cells, YFP halide quenching; stimulated with forskolin plus potentiator P3; % fluorescence drop versus neutral controls; activity (quench increase), % at 7.58 µM; actives 0.36% (n = 350,000);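 active means mean added fluorescence quench of at least 8% versus neutral control, with both replicates also reaching 8%; inconclusive means only one of the mean or replicate conditions met; inactive means mean below 8% and not both replicates reaching 8%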;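 further: cells transiently co-express mutant CFTR-F508del with the halide-sensitive YFP; corrector assay measuring rescue of mutant channel to the surface after 24 h compound exposure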
PGC1a acetyl inh: inhibitors of PGC1a acetylation signal, primary screen, cell-based, U2OS, AlphaScreen, inhibitor mode | inhibition, % at 15.6 µM | AID 651687, 2012 | AlphaScreen anti-acetyl-lysine; with virally co-expressed GCN5 acetyltransferase | actives 0.17% (n = 350,000);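 active means every replicate shows inhibition of at least 40%; inconclusive means mean inhibition at least 40% but some replicate below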;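 further: 0% = neutral control wells and 100% = positive control wells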
Env fusion inh: inhibitors of HIV-1 Env-driven cell-cell fusion, primary screen, HeLa-JRFL effector, CEM21 target cells, luciferase. inhibition, % at 12.3 µM. actives 1.1% (n = 360,000);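 active means mean replicate inhibition score of at least 50 and every replicate individually at or above 50; inconclusive means only one of the two criteria met; inactive means mean below 50 and not all replicates reaching 50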;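 further: 0% = plate neutral controls and 100% = maraviroc near 300 nM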
* = called active by the depositor; u = inconclusive; x = not tested or not shown; ! = a repeat was not active; [ ] = another dose, or the depositor's remark.

SMILES	PAX8 reporter	FN deposit inh	EWS-Fli block	F508del corr	PGC1a acetyl inh	Env fusion inh
Cc1ccc(S(=O)(=O)Nc2ccc3c(c2)C(=O)N([C@H](C)CO)C[C@H](C)[C@H](CN(C)Cc2ccc(C(F)(F)F)cc2)OCCCC[C@H](C)O3)cc1	115*	-2	37	5	29	32[16.7 µM]
COc1ccc(C(=O)/C(C#N)=N/Nc2ccc([N+](=O)[O-])cc2)cc1	90*	12	10	1	6	15
CCCNC(=O)Nc1ccc2c(c1)OC[C@H](C)N(Cc1ccc(-c3ccccn3)cc1)C[C@@H](C)[C@H](OC)CN(C)C2=O	11	-6	7	-2	0	x
CC(C)CC(=NNC(=O)c1ccncc1)c1cc(Cl)ccc1O	x	11	-1	16*	23	33
C[C@H]1CN(C)C(=O)c2cccc(N)c2O[C@@H]1CN(C)C(=O)OC(C)(C)C	x	13	x	x	x	x
CC(C)COP(=O)(c1ccc(N(C)C)cc1)C(O)c1ccc(Br)cc1 (stereo unspecified)	-4	-5	5	2	x	56*
Cc1ccc(NC2=C(Cl)C(=O)c3ccccc3C2=O)cc1	-89	7	u	x	u	-22
CCCCNC(=O)CO/N=C(\C)c1cc2ccccc2o1	x	-7	x	x	1	-24
CCC(C)(C)n1nnnc1C(c1ccc(C)cc1)N(Cc1ccco1)Cc1cccs1 (stereo unspecified)	-4	-11	x	x	-28	135*
CCCCC1(C2CCCC2)NC(=O)NC1=O (stereo unspecified)	-12	13	4	12*	3	x
O=C(N/N=C/c1ccncc1)c1cc(C2CC2)nc2ccccc12	x	x	x	x	5	x
Cc1ccc(-c2ccc3c(c2)O[C@@H](CN(C)Cc2ccccn2)[C@H](C)CN([C@H](C)CO)S3(=O)=O)cc1	x	x	65*	16*	11	16[16.7 µM]
Cc1ccc(-n2cccc2C(=S)N=P(N(C)C)(N(C)C)N(C)C)cc1	x	6	x	x	85*	8
CN(C)CC(=O)N1[C@@H](CO)[C@H](c2ccccc2)C12CN(CC1CC1)C2	x	-2	x	x	x	x
COc1ccc(C2c3ccc4ccccc4c3Oc3ncn(CCCN(C)C)c(=N)c32)cc1 (stereo unspecified)	10	1	63*	0	-23	-23
C=CC[C@H](CC(=O)NCCO)C(=O)N[C@H](COC(=O)[C@@H](CC=C)Cc1ccc(F)cc1)Cc1ccccc1	-4	7	-2	-1	5	59*
O=C(c1cc(-c2cccs2)on1)N1CCN(C(c2ccccc2)c2ccccc2)CC1	99*	-6	x	x	-15	12
CCCOP(=O)(c1ccc(N(C)C)cc1)C(O)c1c(Cl)cccc1Cl (stereo unspecified)	-15	4	0	-1	-7	73*
CCCNC(=O)Nc1ccc2c(c1)C(=O)N(C)C[C@@H](OC)[C@@H](C)CN(Cc1ccccn1)[C@H](C)CO2	-3	-3	6	-1	11	15[16.7 µM]
O=C(O)c1ccc(S(=O)(=O)NN=Cc2c[nH]c3ccccc23)cc1	34	x	4	1	x	-1
CCOc1ccc(NC(=S)NCCCN2CCN(C3CCCCC3)CC2)cc1	37	7	11	1	14	x
Cc1nn(Cc2c(F)c(F)c(F)c(F)c2F)c(C)c1NC(=O)c1ccc(COc2ccc(F)cc2)o1	x	12	x	x	1	67*
COc1cccc(-c2ccc3c(c2)[C@@H]2[C@@H](CCN2S(=O)(=O)c2ccccc2C)[C@H](CO)N3C)c1	82*	1	5	2	-5	x
CCCc1ccc(-c2ccc(/C=C/C(=O)O)cc2)nc1	-19	1	56*	-6	x	61*
O=C(Nc1ccc(F)cc1)N[C@@H]1C=C[C@H](CC(=O)N2CCCCC2)O[C@@H]1CO	-6	0	3	-2	2	3[16.7 µM]
SMILES	PAX8 reporter	FN deposit inh	EWS-Fli block	F508del corr	PGC1a acetyl inh	Env fusion inh
COc1ccc(N2CCN(C(c3cc4cc(C)ccc4[nH]c3=O)c3nnnn3Cc3ccccc3)CC2)cc1 (stereo unspecified)	-13	x	x	x	-1	-208
C(=NN1CCCCCC1)c1cccc2ccccc12	8	x	-17	0	1	-14
O=C(Cc1ccc(S(=O)(=O)N2CCOCC2)s1)N1CCN(S(=O)(=O)c2ccc(Cl)cc2)CC1	9	-4	3	0	3	70*
COc1ccccc1OCC(=O)NNC(=O)c1c(-c2ccccc2Cl)noc1C	-10	4	3	-2	15	-2
Cc1ccc(S(=O)(=O)N(C)C[C@H]2OCCCC[C@@H](C)Oc3ccc(NS(=O)(=O)c4ccc(F)cc4)cc3C(=O)N([C@@H](C)CO)C[C@H]2C)cc1	83*	-9	2	2	-9	-34[16.7 µM]
Cc1ccc(NC(=O)c2c(C)noc2C)cc1S(=O)(=O)N1CCOCC1	x	2	-9	9.9*	3	-23
C[C@H](CO)N1C[C@H](C)[C@H](CN(C)C(=O)c2ccccn2)Oc2cc(C#CC3CC3)ccc2S1(=O)=O	x	-19	5	-2	-10	7[16.7 µM]
O=[N+]([O-])c1ccc(Cl)c(C2Nc3cccc4cccc(c34)N2)c1	-5	-7	x	x	x	58*
CCOc1ccc2nc(NC(=O)CN3CCC(n4nnc5cc(C(F)(F)F)ccc54)CC3)sc2c1	15	9	x	x	9	50*
C[C@H](CO)N1C[C@H](C)[C@H](CN(C)Cc2ccc(Cl)c(Cl)c2)OCCCC[C@H](C)Oc2ccc(NC(=O)c3ccccc3)cc2C1=O	7	17	6	0	-5	15[16.7 µM]
COc1ccc2nc(NC(=O)C3CCN(S(=O)(=O)c4cccc5nsnc45)CC3)sc2c1	63*	14	x	x	2	80*
CC(C)CNS(=O)(=O)c1ccc(CCC(=O)N2CCN(Cc3ccccc3)CC2)cc1	16	-4	x	x	1	49
